The values below come from BindingDB's records for doi:10.1021/jm701271y (Wyeth Research, 2008).

For the experiment, the target named is Signal transducer and activator of transcription 3 (Homo sapiens, UniProt P40763). The experiment is described as follows: Inhibition of STAT3 Y705 phosphorylation in human U266 cells by Western blot analysis. An outline of the steps:
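Steady-state phosphorylation: exponentially growing U266 cells (1 × 10⁶ cells at 2 × 10⁵ cells/mL, RPMI1640 + 10% FBS) were treated with compound for 1 h. Cells were lysed in PhosphoSafe reagent with protease inhibitors. Western blot used primary antibodies (1:1000, 2 h) and fluorescent secondaries (1 h) at room temperature. A representative blot from several repeats is shown.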

Chain of Signal transducer and activator of transcription 3 (P40763 whole entry): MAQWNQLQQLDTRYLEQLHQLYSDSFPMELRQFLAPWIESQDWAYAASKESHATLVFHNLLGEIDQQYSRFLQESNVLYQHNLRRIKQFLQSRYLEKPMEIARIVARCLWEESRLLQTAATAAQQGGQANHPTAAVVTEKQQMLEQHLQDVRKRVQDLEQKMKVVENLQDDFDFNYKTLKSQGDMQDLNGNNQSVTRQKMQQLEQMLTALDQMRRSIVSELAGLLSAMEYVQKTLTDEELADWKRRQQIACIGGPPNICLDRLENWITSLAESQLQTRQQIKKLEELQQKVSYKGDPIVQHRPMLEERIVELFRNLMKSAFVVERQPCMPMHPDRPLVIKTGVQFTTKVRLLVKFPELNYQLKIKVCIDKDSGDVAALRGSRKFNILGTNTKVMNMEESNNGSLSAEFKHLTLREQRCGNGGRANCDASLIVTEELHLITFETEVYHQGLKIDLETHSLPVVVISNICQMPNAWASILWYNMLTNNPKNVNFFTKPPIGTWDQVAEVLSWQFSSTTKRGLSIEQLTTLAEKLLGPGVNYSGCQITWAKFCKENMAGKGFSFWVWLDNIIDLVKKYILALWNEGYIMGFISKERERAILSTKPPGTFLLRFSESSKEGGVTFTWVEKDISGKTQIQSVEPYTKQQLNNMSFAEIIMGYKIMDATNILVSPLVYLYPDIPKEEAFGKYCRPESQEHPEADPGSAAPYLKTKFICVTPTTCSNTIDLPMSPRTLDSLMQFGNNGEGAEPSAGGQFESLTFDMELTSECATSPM

Turning to `N#Cc1c(F)c(F)c(-n2cc(C(=O)OCc3ccccc3)c(=O)c3cc(F)c(F)c(F)c32)c(F)c1F` [Benzyl 1-(4-Cyano-2,3,5,6-tetrafluorophenyl)-6,7,8-trifluoro-4-oxo-1,4-dihydroquinoline-3-carboxylate], the EC50 was determined as 0.13 µM. `O=C(O)c1cn(-c2c(F)c(F)c(F)c(F)c2F)c2c(F)c(F)c(F)c(F)c2c1=O` [5,6,7,8-Tetrafluoro-4-oxo-1-(pentafluoro-phenyl)-1,4-dihydroquinoline-3-carboxylic acid] yielded a 50% effective concentration (EC50) of 46 µM.

The molecule `N#Cc1c(F)c(F)c(-n2cc(C(=O)NCc3ccc(F)cc3)c(=O)c3cc(F)c(F)c(F)c32)c(F)c1F` [1-(4-Cyano-2,3,5,6-tetrafluorophenyl)-6,7,8-trifluoro-N-(4-fluorobenzyl)-4-oxo-1,4-dihydroquinoline-3-carboxamide] showed a concentration for a half-maximal effect (EC50) of 0.2 µM. In turn, `CCOC(=O)c1cn(-c2c(F)c(F)c(C#N)c(F)c2F)c2c(F)c(F)c(F)cc2c1=O` [Ethyl 1-(4-Cyano-2,3,5,6-tetrafluorophenyl)-6,7,8-trifluoro-4-oxo-1,4-dihydroquino-line-3-carboxylate] yielded a concentration giving a half-maximal response (EC50) of 0.17 µM. The EC50 values of the last two molecules are within 1.5-fold of each other. `CCOC(=O)c1cn(-c2c(F)c(F)c(F)c(F)c2F)c2c(F)c(F)c(F)c(F)c2c1=O` [Ethyl 5,6,7,8-tetrafluoro-4-oxo-1-(pentafluorophenyl)-1,4-dihydroquinoline-3-carboxylate] displayed an EC50 of 4.6 µM.
